Measured values reported in PMC7851350 (Neoplasia (New York, N.Y.), 2021).

Columns and labels:
Jurkat cells = assay: Cell toxicity on Jurkat cells during flow cytometric experiments; assay type: cell-based; settings: concentration up to 50 μM
B16F10-hPD-L1 tumor = assay: Antitumor efficacy in B16F10-hPD-L1 tumor-bearing C57BL/6 mice; assay type: in vivo
MC38 tumor = assay: Antitumor efficacy in MC38 colon tumor-bearing mice; assay type: in vivo, C57BL/6 mice
Summary of the method: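 Mice were female C57BL/6, 5–6 wk old. MC38 cells (3 × 10⁶) were injected s.c. into the right abdomen; mice were randomised at 50–70 mm³. Test compound (10 or 15 mg/kg) was given i.p. every 2 d in saline with 8% ethanol and 8% glycerin. Atezolizumab (10 mg/kg) was given i.v. every 3 d. Calipers were read every 2 d; volume = 1/2 × L × W². Mice were sacrificed after 7 doses. Body weight was followed; growth inhibition was computed against vehicle and predose volumes.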

[1] = system: B16F10-hPD-L1 tumor tissue; assay: Immunohistochemistry of B16F10-hPD-L1 tumor tissue; assay type: in vivo, mice; settings: IHC, 15 mg/kg, vs vehicle
Summary of the method: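 Tumours came from B16F10-hPD-L1-bearing C57BL/6 mice given 15 mg/kg test compound or vehicle. Sections (4 µm) of 4% PFA-fixed, paraffin-embedded tissue were incubated with anti-FoxP3, anti-CD4 and anti-CD8 overnight at 4°C. HRP secondary was applied for 30 min, followed by DAB. Positive particles were counted per field.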

[2] = system: CD4+ T cells cocultured with PD-L1-negative HEK293T cells; assay type: cell-based, human; settings: coculture with PD-L1-negative HEK293T cells, 48 h
Summary of the method: (§1)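 Human CD4⁺ T blasts were expanded ~7 d with IL-2 (100 IU/mL) and CD3/CD28 beads (1:1), then frozen. Target cells (NCI-H1975, HEK293T-hPD-L1 or PD-L1-negative HEK293T; 10,000/well) adhered for 24 h. T cells (2 × 10⁴; E:T 2:1) were added with or without test compound or atezolizumab in complete RPMI-1640 for 48 h at 37°C, 5% CO₂. Supernatant IFN-γ and TNF-α were measured by ELISA.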

[3] = system: B16F10-hPD-L1 tumor tissue; assay: RNA-seq of B16F10-hPD-L1 tumor tissue; assay type: in vivo, mice; settings: 15 mg/kg vs vehicle
[4] = system: CD4+ T cells cocultured with NCI-H1975 cells; assay: T cell response assay, CD4+ T cells cocultured with NCI-H1975 cells; assay type: cell-based, human; settings: 48 h coculture, ELISA
Summary of the method: as §1

[5] = system: CD4+ T cells cultured alone; assay: T cell response assay, prestimulated T cells cultured alone; assay type: cell-based, human; settings: T-lymphocytes cultured alone, 48 h
Summary of the method: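 Prestimulated human CD4⁺ T cells (IL-2 100 IU/mL, CD3/CD28 beads 1:1, ~7 d expansion) were cultured alone (2 × 10⁴) with or without test compound for 48 h at 37°C, 5% CO₂. Supernatant IFN-γ and TNF-α were measured by ELISA.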

[6] = assay type: in vivo, mice
Summary of the method: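 Female C57BL/6 mice bearing subcutaneous B16F10-hPD-L1 tumours were randomised and dosed daily for 1 wk with vehicle, 15 mg/kg or 50 mg/kg test compound. On day 7 after the first dose, serum GOT, GPT, ALP and ALB were measured on an automatic dry-type biochemical analyser. Deaths and toxic effects were recorded during the study.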

[7] = system: spleen T lymphocyte markers; assay: Immunohistochemistry of spleen from treated tumor-bearing mice; assay type: in vivo; settings: IHC, 15 mg/kg, vs vehicle
Summary of the method: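 Spleens came from tumour-bearing mice treated with 15 mg/kg test compound or vehicle. Sections (4 µm) of 4% PFA-fixed, paraffin-embedded tissue were stained overnight at 4°C with anti-CD4, CD8 and FoxP3. HRP secondary was applied for 30 min, then DAB. Positive particles were counted per field (n = 5); mean ± SEM, unpaired t test.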

splenic lymphocytes = assay type: in vivo, mice; settings: 15 mg/kg, vs vehicle
Summary of the method: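 B16F10-hPD-L1 (5 × 10⁶ s.c.) mice received 15 mg/kg test compound i.p. every 2 d or vehicle. Spleens were taken at day 24, meshed through 70 µm, ACK-lysed, and 1 × 10⁶ cells were stained for CD3, CD4, CD8 and perforin. For intracellular cytokines, 2 × 10⁶ cells were stimulated with activation cocktail (1:500) plus brefeldin A (1:1000) for 3–4 h at 37°C, then stained for CD3, CD4, IFN-γ and TNF-α. Data are mean ± SEM; unpaired t test.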

[8] = system: tumor-infiltrating lymphocytes (TILs); assay: Flow cytometry of tumor-infiltrating lymphocytes from B16F10-hPD-L1 tumors; assay type: in vivo, mice; settings: 15 mg/kg
Summary of the method: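 Tumours from B16F10-hPD-L1 mice treated with 15 mg/kg test compound or vehicle were minced and digested for 45 min at 37°C in collagenase IV (200 U/mL) plus DNase I (40 U/mL). They were then treated with EDTA for 5 min at 37°C and strained at 70 µm. Cells were stained for CD3, CD4, CD8, perforin and granzyme B and analysed by flow cytometry; mean ± SEM, unpaired t test.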

[9] = Stability assay in human blood plasma; assay type: in vitro ADME
Summary of the method: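 Test compound at 2 µM was incubated in human plasma at 37°C. Duplicate samples were taken at 0, 10, 30, 60 and 120 min. Reactions were stopped with 50% ACN/MeOH containing tolbutamide and labetalol (200 ng/mL each).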

[10] = system: CD4+ T cells cocultured with hPD-L1 overexpressed HEK293T cells; assay: T cell response assay, CD4+ T cells cocultured with HEK293T-hPD-L1 cells; assay type: cell-based, human; settings: 48 h coculture
Summary of the method: as §1

murine PD-L1 protein = murine PD-L1 protein (Mus musculus, UniProt Q9EP73); assay: SPR binding affinity to murine PD-L1
Chain of murine PD-L1 protein (Q9EP73 19-290): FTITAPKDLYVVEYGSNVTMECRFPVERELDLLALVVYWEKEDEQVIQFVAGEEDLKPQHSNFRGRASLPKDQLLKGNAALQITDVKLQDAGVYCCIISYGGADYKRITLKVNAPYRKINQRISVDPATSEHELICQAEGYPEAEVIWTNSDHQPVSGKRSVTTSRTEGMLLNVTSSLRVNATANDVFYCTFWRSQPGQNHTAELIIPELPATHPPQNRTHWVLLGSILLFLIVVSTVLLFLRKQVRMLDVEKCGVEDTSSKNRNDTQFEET
Summary of the method: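 SPR running buffer was 1.05× PBS (pH 7.4) with 5% DMSO, at 25°C and 30 µL/min. DMSO solvent correction used 8 standards (4.5–5.8%). Test compound (10 mM DMSO stock) was diluted to 100–3.125 µM plus a 0 µM blank. Each cycle had 90 s injection, 120 s dissociation and 30 s buffer carryover check. Kd came from a global steady-state fit.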

post-treatment tumors = settings: responders; cited from earlier work
PD-L1 = settings: cited from earlier work
[11] = 15 and 50 mg/kg daily, day 7, vs control
[12] = flow cytometry and IHC, vs vehicle

## NC(=O)c1ccccc1NC(=O)c1ccc(-c2ccccc2)cc1 [APBC, N-[2-(aminocarbonyl)phenyl][1,1′-biphenyl]-4-carboxamide]
Jurkat cells
  cell toxicity: not observed
B16F10-hPD-L1 tumor; 10 mg/kg intraperitoneal every 2 d, 8 treatments
  tumor growth inhibition: 62.1%
B16F10-hPD-L1 tumor; 15 mg/kg intraperitoneal every 2 d
  treated animals almost tumor free: 4 of 10
B16F10-hPD-L1 tumor; 15 mg/kg intraperitoneal every 2 d, 8 treatments
  tumor growth inhibition: 82.2%
B16F10-hPD-L1 tumor; day 24 after tumor inoculation, vs vehicle group with splenomegaly
  spleen (splenomegaly / spleen weight): normal spleens
MC38 tumor; 10 mg/kg, after 7 times of treatment
  growth of colon tumors: inhibited significantly
MC38 tumor; during the treatment period
  effect on body weight: no significant effect
[1]
  FoxP3 expression levels within tumors: did not significantly change
[2]
  IFN-γ and TNF-α production: did not significantly affect
[3]; CIBERSORTx, P< 0.05
  infiltration of CD8+ T cells in the tumor: significant higher infiltration
[3]; GSEA
  immune pathways (antigen processing and presentation, T-cell receptor signaling, TNF signaling, Th1 and Th2 cell differentiation): markedly upregulated
  pathways related to Glycolysis or MAPK signaling pathway: markedly downregulated
[4]
  IFN-γ level: dose dependent increase
  TNF-α level: dose dependent increase
[5]
  IFN-γ and TNF-α production: did not significantly affect
[6]; 1-wk, daily up to 50 mg/kg
  drug-related deaths: no drug-related deaths
  drug-related toxic effects: no drug-related toxic effects observed
  tolerability: well tolerated
[6]; [11]
  serum level of ALB: no significant changes
  serum level of ALP: no significant changes
[6]; daily, up to 50 mg/kg, day 7
  serum level of GOT: tendency to considerable decrease
  serum level of GPT: tendency to considerable decrease
[6]; up to 50 mg/kg
  toxicity in murine models: no observable toxicity
[7]
  density of CD4+ T lymphocytes in the spleen: considerably higher density
  density of CD8+ T lymphocytes in the spleen: considerably higher density
  expression of FoxP3 in the spleen: no significant changes
Splenic lymphocytes; P < 0.001
  percentage of CD3+ CD4+ T lymphocytes in the spleen: significantly increased
  percentage of CD3+ CD8+ T lymphocytes in the spleen: significantly increased
  percentage of CD3+ T lymphocytes in the spleen: significantly increased
Splenic lymphocytes; spleen
  percentage of IFN-γ producing CD4+ T cells: extremely significant increase
  percentage of TNF-α producing CD4+ T cells: extremely significant increase
Splenic lymphocytes; spleen, P< 0.01
  perforin production from CD3+ cells: significantly increased
[8]; TILs, vs controls
  GzmB expression in CD3+ T cells of tumors: markedly elevated
  perforin expression in CD3+ T cells of tumors: markedly elevated
[8]; [12]
  CD4+ T-cell population in tumors: significantly increased
  CD8+ T-cell population in tumors: significantly increased
[9]
  blood plasma stability: relatively good
[10]; 10 µM
  TNF-α level increase: 41.8%
[10]; 50 μM
  TNF-α production increase: 86.6%
Murine PD-L1 protein
  Kd: > 100 µM

## Atezolizumab: anti-PD-L1 antibody, positive control [reference compound]
B16F10-hPD-L1 tumor; 10 mg/kg tail vein injection every 3 d
  tumor growth inhibition: 66.1%
post-treatment tumors
  cytokines production such as IFN-γ and TNF-α: increased

## C[C@@H](O)[C@H](NC(=O)N[C@@H](CC(N)=O)c1nc([C@@H](N)CO)no1)C(=O)O [CA-170]
PD-L1
  direct binding to PD-L1: no direct binding
